Data taken from article PMC6086215 (Photoacoustics, 2018).

How the values were obtained:
[1] = Absolute fluorescence quantum yield; format: physicochemical; settings: Seronorm vs glucose solution
[2] = In vitro photoacoustic spectra and signal vs concentration in agar phantom; format: physicochemical; settings: in glucose solution 5.5% and serum; spectra 680–970 nm, step 5 nm
How it was run: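 Dyes were diluted in 5.5% glucose (plus 5% DMSO for the conjugate) or incubated 1 h at RT in human serum (HSA 47.8 g/L). Samples were loaded in PE-100 tubes in 2% agar phantoms and read at 21 MHz, 40 dB gain, persistence 3, 680–970 nm in 5 nm steps. Signals were normalized to diluted India ink. Peak signal was plotted against concentration and slopes (μM−1) compared. Data are mean ± SD.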

[3] = system: U-87MG tumors (high αvβ3 expression); experiment: In vivo photoacoustic imaging of tumor uptake, U-87MG xenograft; set-up: species or system BALB/c nu/nu mice; settings: U-87MG tumor bearing mice, n = 5/group
[4] = system: tumor, brain, lung, liver, kidneys, heart and spleen; experiment: Ex vivo optical imaging of harvested organs and tumors; format: in vivo, BALB/c nu/nu mice; settings: 24 h post-injection, 200 nmol i.v., harvested organs, n = 5/group
How it was run: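 Nude mice bearing s.c. right-flank xenografts (5 million A431 or 2 million U-87MG cells, ~14 days) received 200 nmol test compound or parent dye in 0.2 mL i.v. via the tail vein (n=5/group). At the end, FITC-albumin (100 mg/kg i.v.) was given 5 min before sacrifice. Tumor and organs were excised for optical imaging, with tumor ROIs and no background correction.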

U-87MG tumors = experiment: Fluorescence microscopy of U-87MG tumor cryosections; format: in vivo, BALB/c nu/nu mice; settings: U-87MG tumors excised 24 h after injection
How it was run: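 U-87MG tumors were excised 24 h after i.v. test compound or parent dye, with FITC-albumin given 5 min before sacrifice to estimate permeability. Tumors were embedded in OCT, fresh-frozen in ice-cold isopentane, and cryosectioned. Probe and FITC distribution were viewed by fluorescence stereomicroscopy.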

[5] = no reference given, cited from earlier work

increase of fluorescence efficiency in Seronorm compared to glucose solution [1]: 5 fold
maximum photoacoustic peak [2]: 800 nm
ex vivo optical imaging, organ distribution [4]: accumulated mainly in liver and kidney
Compound: CC1(C)C(/C=C/C=C/C=C/C=C2\N(CCCCS(=O)(=O)O)c3ccc4ccccc4c3C2(C)C)=[N+](CCCCS(=O)(=O)[O-])c2ccc3ccccc3c21 [ICG, Indocyanine green]
time of peak photoacoustic signal in tumor post-injection ([3]; 200 nmol i.v. tail vein): 15 min
photoacoustic signal reduction at 60 min compared to 15 min ([3]; 200 nmol i.v.): 70%
microscopic fluorescence distribution in tumor cryosections (U-87MG tumors): only a patchy and weak signal
blood half-life ([5]; in human): 3 to 5 min
photostability [5]: low photostability
solubility in aqueous media [5]: low solubility in aqueous media with strong tendency to form aggregates
